Measurements from ChEMBL document CHEMBL4699451, “Discovery of BIIB068: A Selective, Potent, Reversible Bruton's Tyrosine Kinase Inhibitor as an Orally Efficacious Agent for Autoimmune Diseases” (J Med Chem, 2020).
Converted amounts (≈) assume the structure as drawn.

Experiments:
[1] = In vivo inhibition of BTK-dependent B cell activation in TI-2 antigen/ NP-Ficoll-induced DBA1 mouse immunized model assessed as reduction in anti-NP IgM antibody titer administered orally twice daily for 10 days measured post last dose by ELISA; type: functional, organism-based; details: DBA1, po, 240 h, dose mg/kg 1-50, time 10 day
[2] = Lipophilicity, log D of compound by UV-HPLC method; type: physicochemical
[3] = Clearance in Sprague-Dawley rat at 1 mg/kg, iv relative to hepatic blood flow; type: ADME, organism-based; details: in vivo
[4] = Kinetic solubility of compound at pH 1.5 by shake flask method; type: physicochemical; details: buffer, read-out: Kinetic_solubility
[5] = Oral bioavailability in rat at 5 mg/kg; type: ADME, organism-based; details: in vivo
Summary of the method: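 Oral dosing in rats; vehicle 0.1% CMC/0.2% Tween-80.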

[6] = Clearance in rat at 1 mg/kg, iv; type: ADME, organism-based; details: in vivo
[7] = Clearance in rat at 1 mg/kg, iv relative to hepatic blood flow; type: ADME, organism-based; details: in vivo
[8] = AUC in dog at 5 mg/kg, po; type: ADME, organism-based, Canis lupus familiaris; parameters: dose 5 mg/kg; details: in vivo
[9] = Oral bioavailability in dog at 5 mg/kg; type: ADME, organism-based, Canis lupus familiaris; details: in vivo
[10] = Volume of distribution at steady state in dog at 1 mg/kg, iv; type: ADME, organism-based, Canis lupus familiaris; details: in vivo, read-out: Vdss
Summary of the method: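 Intravenous dosing at 1 mg/kg; vehicle 70:30 PEG-400:H2O solution.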

[11] = AUC in cynomolgus monkey at 5 mg/kg, po; type: ADME, organism-based, Macaca fascicularis; parameters: dose 5 mg/kg; details: in vivo
[12] = Cmax in cynomolgus monkey at 5 mg/kg, po; type: ADME, organism-based, Macaca fascicularis; parameters: route oral, dose 5 mg/kg; details: in vivo
[13] = Oral bioavailability in cynomolgus monkey at 5 mg/kg; type: ADME, organism-based, Macaca fascicularis; details: in vivo
[14] = Clearance in cynomolgus monkey at 1 mg/kg, iv; type: ADME, organism-based, Macaca fascicularis; details: in vivo
[15] = Half life in cynomolgus monkey at 1 mg/kg, iv; type: ADME, organism-based, Macaca fascicularis; details: in vivo
Cytochrome P450 1A2 = target: T1, Cytochrome P450 1A2 (Homo sapiens, UniProt P05177); assay: Inhibition of CYP1A2 in human liver microsomes using phenacetin as substrate measured after 15 mins in presence of NADPH by LC-MS/MS analysis; type: ADME
T1 sequence (P05177 whole entry): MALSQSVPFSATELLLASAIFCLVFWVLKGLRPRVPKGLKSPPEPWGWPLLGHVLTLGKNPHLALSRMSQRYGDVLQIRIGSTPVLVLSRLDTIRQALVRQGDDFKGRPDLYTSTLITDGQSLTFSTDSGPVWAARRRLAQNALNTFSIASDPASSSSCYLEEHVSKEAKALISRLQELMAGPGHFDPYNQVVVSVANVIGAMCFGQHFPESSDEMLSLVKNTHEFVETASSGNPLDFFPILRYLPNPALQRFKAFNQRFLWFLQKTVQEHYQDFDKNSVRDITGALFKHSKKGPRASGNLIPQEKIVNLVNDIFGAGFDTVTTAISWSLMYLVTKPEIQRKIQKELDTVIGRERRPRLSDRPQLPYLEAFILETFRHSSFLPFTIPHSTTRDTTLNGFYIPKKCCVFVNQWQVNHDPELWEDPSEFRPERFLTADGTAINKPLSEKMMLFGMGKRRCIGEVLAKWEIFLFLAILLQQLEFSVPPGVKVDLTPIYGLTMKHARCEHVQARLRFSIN

Cytochrome P450 2C9 = Cytochrome P450 2C9 (Homo sapiens, UniProt P11712); assay: Inhibition of CYP2C9 in human liver microsomes using tolbutamide as substrate measured after 15 mins in presence of NADPH by LC-MS/MS analysis; type: ADME
Cytochrome P450 2C19 = Cytochrome P450 2C19 (Homo sapiens, UniProt P33261); assay: Inhibition of CYP2C19 in human liver microsomes using S-mephenytoin as substrate measured after 30 mins in presence of NADPH by LC-MS/MS analysis; type: ADME
Cytochrome P450 3A4 [16] = target: T2, Cytochrome P450 3A4 (Homo sapiens, UniProt P08684); assay: Inhibition of CYP3A4 in human liver microsomes using midazolam as substrate measured after 15 mins in presence of NADPH by LC-MS/MS analysis; type: ADME
[17] = target: Voltage-gated inwardly rectifying potassium channel KCNH2 (Homo sapiens, UniProt Q12809); assay: Inhibition of human ERG by automated patch-clamp assay
[18] = Aqueous solubility of compound in simulated intestinal fluid at pH 7 by HPLC method; type: physicochemical
[19] = Aqueous solubility of compound in simulated gastric fluid at pH 2 by HPLC method; type: physicochemical
[20] = Protein binding in cynomolgus monkey plasma assessed as unbound fraction; type: ADME, cell-free, Macaca fascicularis
[21] = Protein binding in dog plasma assessed as unbound fraction; type: ADME, cell-free, Canis lupus familiaris
Cytochrome P450 3A4 [22] = target: T2, Cytochrome P450 3A4; assay: Induction of CYP3A4 in human hepatocytes up to 50 uM; type: ADME, cell-based, Hepatocyte
Summary of the method: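 Sandwich-cultured human hepatocytes exposed at concentrations up to 50 μM; induction of CYP1A2, 2B6 and 3A4 assessed.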

[23] = Stability in Beagle dog plasma assessed as parent compound remaining after 6 hrs; type: ADME, cell-free, Canis lupus familiaris; details: read-out: Stabilty
Summary of the method: (§1)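 Compound incubated in plasma for 6 hours, then percentage of parent compound remaining determined.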

[24] = Stability in cynomolgus monkey plasma assessed as parent compound remaining after 6 hrs; type: ADME, cell-free, Macaca fascicularis; details: read-out: Stabilty; summary of the method: as §1
[25] = Drug metabolism in human liver microsomes assessed as O-deisopropylation; type: ADME, Microsome
[26] = Drug metabolism in human liver microsomes assessed as oxidation at pyrazole moiety; type: ADME, Microsome
[27] = Drug metabolism in human liver microsomes assessed as N-demethylation; type: ADME, Microsome
[28] = Toxicity in Sprague-Dawley rat assessed as change in body weight measured up to 13 weeks; details: in vivo, 2184 h
Summary of the method: (§2)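 GLP toxicity studies lasting up to 13 weeks, run in Sprague-Dawley rats and cynomolgus monkeys.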

[29] = Toxicity in Sprague-Dawley rat assessed as effect on organ weight measured up to 13 weeks; details: in vivo, 2184 h; summary of the method: as §2
[30] = Toxicity in Sprague-Dawley rat assessed as effect on gross pathology measured up to 13 weeks; details: in vivo, 2184 h; summary of the method: as §2
[31] = Toxicity in cynomolgus monkey assessed as effect on clinical sign measured up to 13 weeks; parameters: species or system Macaca fascicularis; details: in vivo, 2184 h; summary of the method: as §2
[32] = Toxicity in cynomolgus monkey assessed as effect on food consumption measured up to 13 weeks; parameters: species or system Macaca fascicularis; details: in vivo, 2184 h; summary of the method: as §2
[33] = Toxicity in cynomolgus monkey assessed as change in ECG measured up to 13 weeks; parameters: species or system Macaca fascicularis; details: in vivo, 2184 h; summary of the method: as §2
[34] = Toxicity in cynomolgus monkey assessed as effect on clinical pathology measured up to 13 weeks; parameters: species or system Macaca fascicularis; details: in vivo, 2184 h; summary of the method: as §2
[35] = Toxicity in cynomolgus monkey assessed as effect on organ weight measured up to 13 weeks; parameters: species or system Macaca fascicularis; details: in vivo, 2184 h; summary of the method: as §2
[36] = Toxicity in Sprague-Dawley rat measured up to 13 weeks; details: in vivo; summary of the method: as §2
[37] = Toxicity in cynomolgus monkey measured up to 13 weeks; parameters: species or system Macaca fascicularis; details: in vivo; summary of the method: as §2
[38] = Toxicity in Sprague-Dawley rat assessed as effect on CNS administered as single dose; details: in vivo
Summary of the method: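 Single-dose CNS and respiratory safety studies in rats.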

[39] = Toxicity in cynomolgus monkey assessed as effect on cardiovascular system administered as single dose; parameters: species or system Macaca fascicularis; details: in vivo
Summary of the method: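 Single-dose cardiovascular safety study in cynomolgus monkeys.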

[40] = Genotoxicity in Sprague-Dawley rat assessed as clastogenic activity by micronucleus assay; type: toxicity
Summary of the method: (§3)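 In vivo micronucleus test in Sprague-Dawley rats; bone marrow scored for micronuclei, clastogenic activity and disruption of the mitotic apparatus.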

[41] = Genotoxicity in Sprague-Dawley rat assessed as disruption of mitotic apparatus in bone marrow by micronucleus assay; type: toxicity; summary of the method: as §3

T2 sequence (P08684 whole entry): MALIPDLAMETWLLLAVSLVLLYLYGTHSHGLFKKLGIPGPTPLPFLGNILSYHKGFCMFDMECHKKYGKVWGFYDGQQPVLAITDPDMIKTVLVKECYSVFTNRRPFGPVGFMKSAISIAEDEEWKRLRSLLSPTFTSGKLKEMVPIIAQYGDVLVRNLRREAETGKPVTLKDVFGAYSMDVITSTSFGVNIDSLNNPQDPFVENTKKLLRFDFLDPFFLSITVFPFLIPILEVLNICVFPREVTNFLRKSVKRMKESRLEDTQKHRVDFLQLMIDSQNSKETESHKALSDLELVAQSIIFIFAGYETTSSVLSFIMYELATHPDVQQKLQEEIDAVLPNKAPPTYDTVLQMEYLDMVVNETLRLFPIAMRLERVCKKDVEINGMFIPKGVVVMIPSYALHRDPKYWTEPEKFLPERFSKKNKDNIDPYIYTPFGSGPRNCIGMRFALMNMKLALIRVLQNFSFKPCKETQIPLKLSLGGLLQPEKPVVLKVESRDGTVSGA
Chain of Cytochrome P450 2C19 (P33261 whole entry): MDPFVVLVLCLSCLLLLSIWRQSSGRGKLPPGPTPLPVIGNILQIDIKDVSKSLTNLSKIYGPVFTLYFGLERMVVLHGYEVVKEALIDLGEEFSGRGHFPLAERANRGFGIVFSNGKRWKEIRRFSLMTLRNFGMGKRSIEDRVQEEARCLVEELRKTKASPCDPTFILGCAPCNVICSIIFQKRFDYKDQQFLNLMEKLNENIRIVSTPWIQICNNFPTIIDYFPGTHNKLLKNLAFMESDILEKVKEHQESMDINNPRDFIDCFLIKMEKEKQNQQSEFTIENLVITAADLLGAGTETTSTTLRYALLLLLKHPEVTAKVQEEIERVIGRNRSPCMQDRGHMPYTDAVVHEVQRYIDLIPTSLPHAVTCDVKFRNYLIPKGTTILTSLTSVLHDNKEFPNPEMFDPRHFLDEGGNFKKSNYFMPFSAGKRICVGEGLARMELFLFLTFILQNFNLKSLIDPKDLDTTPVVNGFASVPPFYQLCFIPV
Chain of Voltage-gated inwardly rectifying potassium channel KCNH2 (Q12809 whole entry): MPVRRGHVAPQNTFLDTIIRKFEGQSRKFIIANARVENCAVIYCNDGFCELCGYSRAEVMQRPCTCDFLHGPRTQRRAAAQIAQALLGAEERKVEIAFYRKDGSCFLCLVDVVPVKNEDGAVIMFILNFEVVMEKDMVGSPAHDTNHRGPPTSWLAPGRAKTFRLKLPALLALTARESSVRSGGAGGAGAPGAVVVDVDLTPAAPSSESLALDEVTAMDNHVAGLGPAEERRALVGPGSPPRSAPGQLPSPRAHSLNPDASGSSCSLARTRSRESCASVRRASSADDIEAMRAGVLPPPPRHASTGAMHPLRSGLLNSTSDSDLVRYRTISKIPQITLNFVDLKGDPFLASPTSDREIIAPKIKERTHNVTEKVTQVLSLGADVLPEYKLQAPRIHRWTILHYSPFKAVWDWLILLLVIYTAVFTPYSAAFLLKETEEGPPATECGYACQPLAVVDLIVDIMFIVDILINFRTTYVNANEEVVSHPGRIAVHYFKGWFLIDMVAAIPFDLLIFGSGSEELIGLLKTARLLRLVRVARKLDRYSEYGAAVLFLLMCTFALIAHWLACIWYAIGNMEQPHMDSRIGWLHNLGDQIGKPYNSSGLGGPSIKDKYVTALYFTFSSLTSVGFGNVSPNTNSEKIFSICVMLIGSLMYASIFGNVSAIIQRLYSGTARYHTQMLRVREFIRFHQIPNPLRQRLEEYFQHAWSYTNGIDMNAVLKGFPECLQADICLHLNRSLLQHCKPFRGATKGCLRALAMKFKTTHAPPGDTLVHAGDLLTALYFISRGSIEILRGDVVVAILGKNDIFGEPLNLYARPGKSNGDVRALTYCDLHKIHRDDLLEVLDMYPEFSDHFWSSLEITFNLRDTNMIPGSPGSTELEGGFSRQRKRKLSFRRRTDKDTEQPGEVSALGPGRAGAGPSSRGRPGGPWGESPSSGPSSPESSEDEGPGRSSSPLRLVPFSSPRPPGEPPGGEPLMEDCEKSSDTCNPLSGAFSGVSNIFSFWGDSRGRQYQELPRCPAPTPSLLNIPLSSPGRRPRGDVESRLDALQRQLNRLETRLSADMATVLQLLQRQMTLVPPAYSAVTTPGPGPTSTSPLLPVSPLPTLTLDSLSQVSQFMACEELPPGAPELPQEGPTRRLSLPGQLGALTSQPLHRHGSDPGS
Chain of Cytochrome P450 2C9 (P11712 whole entry): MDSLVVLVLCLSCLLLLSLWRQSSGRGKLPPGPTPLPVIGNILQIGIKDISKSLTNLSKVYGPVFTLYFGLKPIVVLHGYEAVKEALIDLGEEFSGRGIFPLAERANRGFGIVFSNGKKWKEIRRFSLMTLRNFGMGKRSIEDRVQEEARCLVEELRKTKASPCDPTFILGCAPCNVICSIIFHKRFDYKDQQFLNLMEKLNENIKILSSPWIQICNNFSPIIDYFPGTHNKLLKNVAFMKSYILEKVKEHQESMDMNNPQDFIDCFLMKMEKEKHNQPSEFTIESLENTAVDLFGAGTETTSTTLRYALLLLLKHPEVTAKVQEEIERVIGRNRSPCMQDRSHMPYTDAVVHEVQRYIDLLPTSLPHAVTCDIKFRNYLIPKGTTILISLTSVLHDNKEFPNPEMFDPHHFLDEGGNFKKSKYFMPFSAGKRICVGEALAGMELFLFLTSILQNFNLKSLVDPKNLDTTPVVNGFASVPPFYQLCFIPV

- logD [2]: 2.32
- CL [3]: 1%
- solubility kinetic [4]: > 50 µg/mL
- bioavailability [5]: 48%
- clearance [6]: 3 mL/min/kg
- CL [7]: 6%
- AUC [8]: 1940 ng·h/mL
- bioavailability [9]: 26%
- Vd [10]: 1.2 L/kg
- AUC [11]: 2350 ng·h/mL
- Cmax [12]: 282 ng/mL
- bioavailability [13]: 32%
- clearance [14]: 11 mL/min/kg
- half-life [15]: 54 min
- IC50 (Cytochrome P450 1A2): > 25 µM
- IC50 (Cytochrome P450 2C9): > 25 µM
- IC50 (Cytochrome P450 2C19): > 25 µM
- IC50 (Cytochrome P450 3A4 [16]): > 25 µM
- solubility [18]: 1 µg/mL (≈ 2.3 µM)
- solubility [19]: > 100 µg/mL
- fraction unbound [20]: 0.0362
- fraction unbound [21]: 0.113
- Activity (Cytochrome P450 3A4 [22]): Not Active
- remaining at 6 h [23]: > 95%
- remaining at 6 h [24]: > 95%
- Drug metabolism [25]: Metabolite_Detected
- Drug metabolism [26]: Metabolite_Detected
- Drug metabolism [27]: Metabolite_Detected
SMILES: Cc1cc(-c2ccnc(Nc3cnn(C)c3)n2)ccc1CNC(=O)N1CC(OC(C)C)C1
- ED50 [1]: 4.4 mg/kg
- IC50 [17]: > 50 µM
- Activity [28]: Non-Toxic
- Activity [29]: Non-Toxic
- Activity [30]: Non-Toxic
- Activity [31]: Non-Toxic
- Activity [32]: Non-Toxic
- Activity [33]: Non-Toxic
- Activity [34]: Non-Toxic
- Activity [35]: Non-Toxic
- NOAEL at 2184 h [36]: 50 mg/kg/day
- NOAEL at 2184 h [37]: 100 mg/kg/day
- Activity [38]: Non-Toxic
- Activity [39]: Non-Toxic
- Activity [40]: Non-Toxic
- Activity [41]: Non-Toxic
